{
  "source": "paper PMC7614726",
  "about": "(ACS chemical neuroscience, 2020)",
  "key": {"wild-type SCG neurons": {"system": "wild-type SCG neurons", "test": "Axonal transport of mitochondria in dissociated wild-type SCG neurons", "type": "cell-based, mouse", "details": "100 nM T-3796106, 250 nM T-3793168, 1 μM Tubastatin A, 24 h"}, "[1]": {"system": "SCG neurons expressing HSPB1^S135F", "test": "Axonal transport of mitochondria in SCG neurons expressing HSPB1 S135F", "type": "cell-based, mouse", "details": "24 h, 100 nM T-3796106, 250 nM T-3793168, 1 μM Tubastatin A", "summary_of_the_method": "(§1)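 Medium contained NGF, 10% FBS and 4 μM aphidicolin. Nuclei were microinjected with mutant human HSPB1 plus mito-EGFP (total DNA ≤0.05 μg/μL). Controls got DMSO. Spinning-disk confocal at 37°C/5% CO2, […], frames 1 s apart for 2 min, 4–5 neurons per dish. Difference Tracker counted moving particles per 1000 pixels.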"}, "[2]": {"system": "SCG neurons expressing HSPB1^P182L", "test": "Axonal transport of mitochondria in SCG neurons expressing HSPB1 P182L", "type": "cell-based, mouse", "details": "100 nM T-3796106, 250 nM T-3793168, 1 μM Tubastatin A", "summary_of_the_method": "as §1"}, "[3]": {"system": "acetylated α-tubulin in human whole blood lymphocytes", "test": "Human whole blood assay, acetylated α-tubulin by flow cytometry", "type": "cell-based", "details": "10 and 30 μM", "summary_of_the_method": "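Whole blood from healthy volunteers (25 μL) was mixed with compound diluted in RPMI 1640/10% FBS, with 0.1% DMSO final in controls. Incubation was 30 min at 37°C/5% CO2, then 3.5 h more after adding medium. Cells were lysed/fixed 10 min at room temperature and permeabilised 20 min on ice. Staining used AF647-labelled anti-acetylated α-tubulin or isotype control, 20–30 min on ice. Flow cytometry used a lymphocyte gate.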"}, "[4]": {"test": "Precipitation on addition to culture medium", "type": "physicochemical", "details": "culture medium (RPMI 1640, 10% FBS)"}},
  "data": [
    {"compound": "CN1CCc2c(c3ccccc3n2Cc2ccc(C(=O)NO)cc2)C1", "note": "[Tubastatin A]", "values": [
      {"measurement": "Number, average and maximum velocity of axonally transported mitochondria", "setting": "wild-type SCG neurons", "value": "no significant change"},
      {"measurement": "Average and maximum speed of mitochondria movement", "setting": "[1]", "value": "unaffected by any of these treatments"},
      {"measurement": "Rescue of anterograde mitochondrial transport (number of moving mitochondria)", "setting": "[1]", "value": "rescue of anterograde axonal transport"},
      {"measurement": "Effect on mitochondrial movement", "setting": "[2]", "value": "no effect on mitochondrial movement"},
      {"measurement": "Levels of acetylated a-tubulin at 10 versus 30 μM", "setting": "[3]", "value": "almost the same"}
    ]},
    {"compound": "O=C(CCCCCCNC(=O)c1cnc(N(c2ccccc2)c2ccccc2)nc1)NO", "note": "[ACY-1215]", "values": [
      {"measurement": "Levels of acetylated a-tubulin at 10 versus 30 μM", "setting": "[3]", "value": "almost the same"},
      {"measurement": "Concentration showing some precipitate when added in the culture medium", "setting": "[4]", "value": 300, "unit": "µM"}
    ]}
  ]
}
